From ChEMBL document CHEMBL1127319, “CNAD: a potent and specific inhibitor of alcohol dehydrogenase” (J Med Chem, 1994)

Substrate: NC(=O)c1ccc[n+]([C@@H]2O[C@H](COP(=O)([O-])OP(=O)(O)OC[C@H]3O[C@@H](n4cnc5c(N)ncnc54)[C@H](O)[C@@H]3O)[C@@H](O)[C@H]2O)c1
Assay: Michaelis-Menten constant against mammalian liver alcohol dehydrogenase (ADH)
Conditions: Equus caballus
Summary of the method: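 NAD is varied and the A340 increase from NADH formation is monitored (ε 6.22 mM-1 cm-1). Buffers differ by enzyme: ADH in 0.1 M phosphate, pH 8.0, with ethanol 1.2 mM; GDH in 0.1 M phosphate, pH 7.0, with 10 μM EDTA; LDH and MDH in 0.05 M Tris-HCl, pH 9.0. At least duplicate.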

B1: Alcohol dehydrogenase 1A (Homo sapiens), P07327 (protein)
chain: MSTAGKVIKCKAAVLWELKKPFSIEEVEVAPPKAHEVRIKMVAVGICGTDDHVVSGTMVTPLPVILGHEAAGIVESVGEGVTTVKPGDKVIPLAIPQCGKCRICKNPESNYCLKNDVSNPQGTLQDGTSRFTCRRKPIHHFLGISTFSQYTVVDENAVAKIDAASPLEKVCLIGCGFSTGYGSAVNVAKVTPGSTCAVFGLGGVGLSAIMGCKAAGAARIIAVDINKDKFAKAKELGATECINPQDYKKPIQEVLKEMTDGGVDFSFEVIGRLDTMMASLLCCHEACGTSVIVGVPPDSQNLSMNPMLLLTGRTWKGAILGGFKSKECVPKLVADFMAKKFSLDALITHVLPFEKINEGFDLLHSGKSIRTILMF
Km: 25 µM
